The source of these data is ChEMBL document CHEMBL1143180, “Imidazolyl benzimidazoles and imidazo[4,5-b]pyridines as potent p38alpha MAP kinase inhibitors with excellent in vivo antiinflammatory properties” (Bioorg Med Chem Lett, 2008).

Data set [1] deals with Mitogen-activated protein kinase 14 (Mus musculus, UniProt P47811). Kind of data set: Inhibition of mouse p38alpha in anisomycin-stimulated RAW 264.7 cells by ELISA. It counts as cell-based. In a few lines: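 Cell-based ELISA: RAW 264.7 cells pretreated with compound, then stimulated with anisomycin; p38α activity detected by antibody to phospho-MAPKAPK-2 (Thr334), a residue phosphorylated specifically by p38α. Minimum significant ratio 2.8.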
For orientation: An ELISA detects its analyte on a solid surface through an enzyme-linked reagent.

For another data set, the system named is Macrophage. Kind of data set: Inhibition of LPS-stimulated TNFalpha production in mouse peritoneal macrophages. The format is functional, cell-based. In a few lines: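 Murine peritoneal macrophages stimulated with LPS while exposed to test compound; TNFα release measured as functional read-out. Cell assay minimum significant ratio 2.8.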
In data set [2] the target is Mitogen-activated protein kinase 14 (Homo sapiens, UniProt Q16539). In words: Inhibition of human recombinant p38alpha.
Data set [3] in a line: Half life in rat at 10 mg/kg, po. The format is ADME, organism-based. On the set-up: dose 10 mg/kg, route oral. Particulars: in vivo. In a few lines:
(§1)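 Rats dosed orally at 10 mg/kg; plasma exposure reported as AUC0-inf and terminal half-life.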

A short description of data set [4]: AUC (0 to infinity) in rat at 10 mg/kg, po. On the set-up: time infinity, dose 10 mg/kg, route oral. It counts as ADME, organism-based. As to conditions: plasma. In a few lines:
as §1

For data set [5], the system named is Rattus norvegicus. Kind of data set: Antiinflammatory activity against collagen-induced arthritis rat model assessed as inhibition of paw swelling administered orally twice daily for 14 days. The format is functional. In a few lines:
(§2)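 Rat collagen-induced arthritis, 14-day chronic model; activity scored by paw swelling and by histopathology (bone erosion, cartilage destruction); TMED50 derived from dose response.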

Data set [6] has as its system Rattus norvegicus. Kind of data set: Antiinflammatory activity against collagen-induced arthritis rat model assessed as effect on histopathology scores administered orally twice daily for 14 days. It counts as functional. In a few lines: as §2
The test system of another data set is Mus musculus. In words: Inhibition of LPS-stimulated TNFalpha production in po dosed BALB/c mouse. It counts as functional.

A value given as a limit tells only on which side of the number the result lay.

Sequence of Mitogen-activated protein kinase 14 (Homo sapiens, UniProt Q16539) (Q16539 whole entry): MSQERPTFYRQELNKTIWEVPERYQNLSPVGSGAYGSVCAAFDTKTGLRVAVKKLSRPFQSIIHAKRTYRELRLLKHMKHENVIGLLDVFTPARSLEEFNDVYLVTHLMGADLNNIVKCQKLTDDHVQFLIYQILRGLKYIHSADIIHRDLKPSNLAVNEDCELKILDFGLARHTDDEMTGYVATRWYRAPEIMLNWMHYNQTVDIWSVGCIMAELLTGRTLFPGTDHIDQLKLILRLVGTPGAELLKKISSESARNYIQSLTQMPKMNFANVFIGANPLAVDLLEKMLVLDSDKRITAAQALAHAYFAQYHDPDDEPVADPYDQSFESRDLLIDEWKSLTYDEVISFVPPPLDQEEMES
Sequence of Mitogen-activated protein kinase 14 (Mus musculus, UniProt P47811) (P47811 whole entry): as the sequence (Q16539 whole entry) above, with L48H, T263A counted along it

Usually IC50 stands for the midpoint of a concentration-inhibition curve. On to `CC(C)S(=O)(=O)n1c(N)nc2ccc(-c3[nH]cnc3-c3ccccc3)cc21`, for which the IC50 in data set [1] was 195 nM; in the data set with Macrophage it was 31.8 nM.

As for `CC(C)S(=O)(=O)n1c(N)nc2ccc(-c3nc(-c4c(Cl)cccc4Cl)[nH]c3-c3ccccc3)cc21`, the figures for the 50% inhibitory concentration (IC50) (in data set [1]; in the data set with Macrophage) were 38.9 nM and 2.6 nM, respectively.

Take `Cc1nc2ccc(-c3[nH]c(-c4c(F)cccc4F)nc3-c3ccccc3)cc2n1CC(C)C`: the IC50 was 11.2 nM in data set [2] and 338 nM in the data set on Macrophage.

For the molecule `Cc1nc(-c2ccccc2)c(-c2ccc3nc(N)n(S(=O)(=O)C(C)C)c3c2)[nH]1`, the IC50 in data set [2] worked out at 20.4 nM; with Macrophage it was 186 nM.

On to `CC(C)S(=O)(=O)n1c(N)nc2ccc(-c3[nH]c(-c4c(Cl)cccc4C(F)(F)F)nc3-c3ccccc3)cc21`, for which the IC50 in data set [1] worked out at 398 nM; in data set [2], 8.5 nM; in the data set with Macrophage it was 1.9 nM.

As for `CC(C)(C)Cn1cnc2ccc(-c3[nH]c(C(C)(C)C)nc3-c3ccc(F)cc3F)nc21`, the half-inhibitory concentration (IC50) in data set [1] was determined as 20.7 nM; in the data set with Macrophage, 24.1 nM.

Turning to `Cc1nc(-c2ccc(F)cc2F)c(-c2ccc3nc(N)n(S(=O)(=O)C(C)C)c3c2)[nH]1`, the 50% inhibitory concentration (IC50) in data set [1] was 59.7 nM; in data set [2] it was 8.8 nM; in the data set on Macrophage it was 46.5 nM.

Regarding `Cc1nc(-c2ccc(F)cc2)c(-c2ccc3nc(N)n(S(=O)(=O)C(C)C)c3c2)[nH]1`, the values for the IC50 (in data set [1]; in data set [2]; in the data set with Macrophage) were 225 nM, 7.1 nM and 104 nM, respectively.

With `CC(C)S(=O)(=O)n1c(N)nc2ccc(-c3nc(-c4ccccc4C(F)(F)F)[nH]c3-c3ccccc3)cc21`, the IC50 is 284 nM in data set [1], 26.1 nM in data set [2] and 33.1 nM in the data set with Macrophage.

`CC(C)S(=O)(=O)n1c(N)nc2ccc(-c3[nH]c(-c4c(F)cccc4F)nc3-c3ccccc3)nc21`: the IC50 turned out to be 298 nM in data set [1], 3.5 nM in data set [2] and 3.7 nM in the data set with Macrophage.

Regarding `CC(C)S(=O)(=O)n1c(N)nc2ccc(-c3[nH]c(-c4c(F)cccc4Cl)nc3-c3ccccc3)cc21`, the IC50 was found to be 74.5 nM in data set [1], 14.5 nM in data set [2] and 11.2 nM in the data set with Macrophage.

As to `Fc1cccc(F)c1-c1nc(-c2ccccc2)c(-c2ccc3nc[nH]c3c2)[nH]1`, the IC50 in data set [1] came out at 766 nM; in data set [2], 88.4 nM; in the data set on Macrophage it was 419 nM.

On to `CC(C)S(=O)(=O)n1c(N(C)Cc2ccccc2)nc2ccc(-c3[nH]c(-c4c(F)cccc4F)nc3-c3ccccc3)cc21`, for which the values for the IC50 (in data set [2]; with Macrophage) were 2490 nM and 234 nM, respectively.

On to `Nc1nc2ccc(-c3[nH]c(-c4c(F)cccc4F)nc3-c3ccccc3)cc2[nH]1`, for which the IC50 in data set [2] is 131 nM; with Macrophage, 1330 nM.

Consider `CC(C)Cn1cnc2ccc(-c3[nH]c(-c4c(F)cccc4F)nc3-c3ccccc3)nc21`, for which the results for the IC50 (in data set [1]; in data set [2]; in the data set with Macrophage) were 69.7 nM, 4.5 nM and 26.7 nM, respectively.

As a reminder, the half-life is how long it takes for the measured level to halve. Usually AUC(0-inf) stands for the area under the concentration-time curve extrapolated to infinity. Lower therefore signals less exposure. Consider `CC(C)S(=O)(=O)n1c(N)nc2ccc(-c3[nH]c(-c4c(F)cccc4F)nc3-c3ccccc3)cc21`, for which the half-life in data set [3] was 5 h. Besides, in data set [4], the AUC(0-inf) amounted to 5.5 µM·h. For the same molecule, the results for the IC50 (in data set [1]; in the data set on Macrophage) were 45.7 nM and 10.3 nM, respectively. Moreover, the TMED50 in the data set on Rattus norvegicus [5] is more than 30 mg/kg; with Rattus norvegicus [6] it was more than 30 mg/kg; in the data set on Mus musculus, 5.2 mg/kg.

`CC(C)(C)Cn1c(N)nc2ccc(-c3[nH]c(-c4c(F)cccc4F)nc3-c3ccccc3)cc21`: the IC50 in data set [1] came out at 126 nM; in data set [2], 6 nM; with Macrophage, 3.5 nM.

Regarding `CC(C)S(=O)(=O)n1c(N)nc2ccc(-c3nc(-c4c(Cl)cccc4Cl)[nH]c3-c3ccc(F)cc3)cc21`, the results for the IC50 (in data set [1]; in data set [2]; with Macrophage) were 27.5 nM, 6.7 nM and 5.3 nM, respectively.

Turning to `CCNc1nc2ccc(-c3[nH]c(-c4c(F)cccc4F)nc3-c3ccccc3)cc2n1S(=O)(=O)C(C)C`, the IC50 was found to be 156 nM in data set [2] and 527 nM in the data set on Macrophage.

As for `CC(C)(C)Cn1c(N)nc2ccc(-c3[nH]c(-c4c(F)cccc4F)nc3-c3ccccc3)nc21`, the IC50 in data set [2] was 6.4 nM; in the data set with Macrophage, less than 9 nM.

On to `CC(C)S(=O)(=O)n1c(N)nc2ccc(-c3[nH]c(-c4ccc(Cl)cc4)nc3-c3ccccc3)cc21`, for which the half-maximal inhibitory concentration (IC50) in data set [1] came to 376 nM; in data set [2], 34.7 nM; in the data set with Macrophage it was 71 nM.

Turning to `CCNc1nc2ccc(-c3[nH]c(-c4c(F)cccc4F)nc3-c3ccccc3)cc2[nH]1`, the IC50 in data set [2] is 56.4 nM; in the data set with Macrophage it was 493 nM.

As to `CC(C)S(=O)(=O)n1c(N)nc2ccc(-c3[nH]c(C(C)(C)C)nc3-c3ccc(F)cc3F)cc21`, the half-life in data set [3] is 8 h. Further, in data set [4], the AUC(0-inf) was determined as 14.6 µM·h. Moreover, the 50% inhibitory concentration (IC50) stood at 26.2 nM in data set [1] and 6.2 nM with Macrophage. Also, the values for the TMED50 in the data set with Rattus norvegicus [5], in the data set on Rattus norvegicus [6] and with Mus musculus were 1.5 mg/kg, 8.1 mg/kg and 2.2 mg/kg, respectively.

For `Nc1nc2ccc(-c3[nH]c(-c4c(F)cccc4F)nc3-c3ccccc3)cc2n1-c1ccccc1`, the IC50 in data set [2] is 158 nM.

As to `CC(C)Cn1cnc2ccc(-c3[nH]c(-c4c(F)cccc4F)nc3-c3ccccc3)cc21`, the values for the IC50 (in data set [2]; in the data set with Macrophage) were 16.2 nM and 51.9 nM, respectively.

In turn, `CC(C)Cn1cnc2ccc(-c3[nH]c(-c4c(Cl)cccc4Cl)nc3-c3ccccc3)nc21.CS(=O)(=O)O` gave a half-life in data set [3] of 4 h. The area under the curve AUC(0-inf) in data set [4] turned out to be 29.9 µM·h. For the same molecule, the figures for the half-maximal inhibitory concentration (IC50) (in data set [1]; in data set [2]; in the data set with Macrophage) were 64.7 nM, 3.7 nM and 1.7 nM, respectively. In addition, the TMED50 is 15 mg/kg in the data set on Rattus norvegicus [5], more than 30 mg/kg with Rattus norvegicus [6] and less than 2.5 mg/kg with Mus musculus.

With `CC(C)S(=O)(=O)n1c(N)nc2ccc(-c3[nH]c(-c4ccncc4)nc3-c3ccccc3)cc21`, the IC50 in data set [1] was 62.3 nM; in data set [2] it was 6.1 nM; in the data set with Macrophage it was 14.1 nM.

Take `CC(C)Cn1c(N)nc2ccc(-c3[nH]c(-c4c(F)cccc4F)nc3-c3ccccc3)nc21`: the figures for the IC50 (in data set [1]; in data set [2]; with Macrophage) were 35 nM, 2.5 nM and 1.3 nM, respectively.

As to `CC(C)Cn1c(N)nc2ccc(-c3[nH]c(-c4c(F)cccc4F)nc3-c3ccccc3)cc21`, the half-inhibitory concentration (IC50) turned out to be 78.3 nM in data set [1], 9.9 nM in data set [2] and 47.5 nM in the data set with Macrophage.
